The source made the active and inactive calls. No cut-off for these calls is given here.
Assays:
[1] = Growth inhibition of NCI/ADR cells expressing Pgp/MRP1; assay type: functional, cell-based; conditions: Homo sapiens, NCI/ADR-RES
Outline: (§1)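 NCI/ADR (Pgp-overexpressing) or MCF-7/VP (MRP1-expressing, Pgp-negative) cells were seeded at about 15% confluency and allowed to attach for 24 h. They were then exposed for 48 h to varying compound concentrations, limited by solubility, without added vinca drug. Survival was read by sulforhodamine B binding against ethanol solvent controls. Each value is the mean of three equally treated wells.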

SR = experiment: Growth inhibition of SR cells; assay type: functional; conditions: Homo sapiens
MDA-MB-435 = experiment: Growth inhibition of MDA-MB-435 cells; assay type: functional; conditions: Homo sapiens
A498 = experiment: Growth inhibition of A498 cells; assay type: functional; conditions: Homo sapiens
HT-29 = experiment: Growth inhibition of HT29 cells; assay type: functional; conditions: Homo sapiens
UACC-62 = experiment: Growth inhibition of UACC62 cells; assay type: functional; conditions: Homo sapiens
ACHN = experiment: Growth inhibition of ACHN cells; assay type: functional; conditions: Homo sapiens
HCT-116 = experiment: Growth inhibition of HCT116 cells; assay type: functional; conditions: Homo sapiens
PC-3 = experiment: Growth inhibition of PC3 cells; assay type: functional; conditions: Homo sapiens
SK-MEL-28 = experiment: Growth inhibition of SK-MEL-28 cells; assay type: functional; conditions: Homo sapiens
[2] = Growth inhibition of NCI-H322 cells; assay type: functional; conditions: Homo sapiens
OVCAR-8 = experiment: Growth inhibition of OVCAR8 cells; assay type: functional; conditions: Homo sapiens
M14 = experiment: Growth inhibition of M14 cells; assay type: functional; conditions: Homo sapiens
SF-295 = experiment: Growth inhibition of SF295 cells; assay type: functional; conditions: Homo sapiens
MDA-N = experiment: Growth inhibition of MDA-N cells; assay type: functional; conditions: Homo sapiens
EKVX = experiment: Growth inhibition of EKVX cells; assay type: functional; conditions: Homo sapiens
UO-31 = experiment: Growth inhibition of UO31 cells; assay type: functional; conditions: Homo sapiens
[3] = Cytotoxicity against MRP1 overexpressing human MCF7/VP cells after 48 hrs by SRB binding assay; assay type: functional, cell-based
Outline: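 MCF-7/VP (MRP1-expressing, Pgp-negative) cells seeded at ~15% confluency and allowed 24 h to attach. Exposed 48 h to graded concentrations without vincristine. Survival measured by SRB binding versus ethanol controls.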

[4] = Cytotoxicity against human T24 cells after 48 hrs by SRB binding assay; assay type: cell-based; conditions: T-24, 48 h
SK-MEL-5 = experiment: Growth inhibition of SK-MEL-5 cells; assay type: functional; conditions: Homo sapiens
[5] = Growth inhibition of Pgp deficient MCF7/VP cells expressing MRP1; assay type: functional, cell-based; conditions: Homo sapiens; outline: as §1
NCI-H23 = experiment: Growth inhibition of NCI-H23 cells; assay type: functional; conditions: Homo sapiens
OVCAR-4 = experiment: Growth inhibition of OVCAR4 cells; assay type: functional; conditions: Homo sapiens
A10 [6] = experiment: Induction of microtubule loss in rat A10 cells after 24 hrs; assay type: functional, cell-based
Outline: (§2)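 Rat A-10 smooth muscle cells were grown to near confluency on glass coverslips and treated for 24 h, with ethanol as control. Microtubules were stained by indirect immunofluorescence using monoclonal anti-β-tubulin and a fluorescein-conjugated anti-mouse IgG, then imaged by confocal laser scanning microscopy.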

CCRF-CEM = experiment: Growth inhibition of CCRF-CEM cells; assay type: functional; conditions: Homo sapiens
A10 [7] = experiment: Prevention of paracrystal formation in rat A10 cells at 10 uM; assay type: functional, cell-based
K562 = experiment: Growth inhibition of K562 cells; assay type: functional; conditions: Homo sapiens
HL-60 [8] = experiment: Growth inhibition of HL60 cells; assay type: functional; conditions: Homo sapiens
MCF7 [9] = experiment: Induction of microtubule loss in MCF7 cells after 24 hrs; assay type: functional, cell-based; conditions: Homo sapiens
U-251 = experiment: Growth inhibition of U251 cells; assay type: functional; conditions: Homo sapiens
[10] = Cytotoxicity against Pgp overexpressing human NCI/ADR cells after 48 hrs by SRB binding assay; assay type: functional, cell-based; conditions: NCI/ADR-RES
Outline: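 NCI/ADR (Pgp-overexpressing) cells seeded at ~15% confluency and allowed 24 h to attach. Exposed 48 h to graded concentrations, as solubility allowed, without vinblastine. Survival measured by sulforhodamine B binding as % decrease in SRB binding versus ethanol-vehicle controls, mean of three wells per condition.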

TK-10 = experiment: Growth inhibition of TK10 cells; assay type: functional; conditions: Homo sapiens
RPMI-8226 = experiment: Growth inhibition of RPMI8226 cells; assay type: functional; conditions: Homo sapiens
[11] = Growth inhibition of LOX IMV1 cells; assay type: functional; conditions: Homo sapiens
SNB-19 = experiment: Growth inhibition of SNB19 cells; assay type: functional; conditions: Homo sapiens
RXF 393 = experiment: Growth inhibition of RXF393 cells; assay type: functional; conditions: Homo sapiens
SN12C = experiment: Growth inhibition of SN12C cells; assay type: functional; conditions: Homo sapiens
SF-539 = experiment: Growth inhibition of SF539 cells; assay type: functional; conditions: Homo sapiens
MCF7 [12] = experiment: Growth inhibition of Pgp deficient MCF7 cells expressing MRP1; assay type: functional, cell-based; conditions: Homo sapiens; outline: as §1
Hs-578T = experiment: Growth inhibition of HS578T cells; assay type: functional; conditions: Homo sapiens
MDA-MB-231 = experiment: Growth inhibition of MDA-MB-231 cells; assay type: functional; conditions: Homo sapiens
OVCAR-3 = experiment: Growth inhibition of OVCAR-3 cells; assay type: functional; conditions: Homo sapiens
HL-60 [13] = experiment: Cell cycle arrest in HL60 cells assessed as accumulation in G0/G1 phase at 6 uM; assay type: functional, Homo sapiens
Outline: (§3)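 HL-60 cells exposed 24 or 48 h to drug or ethanol vehicle. Nuclei prepared by detergent-trypsin method: citrate/sucrose/DMSO buffer, trypsin, then trypsin inhibitor plus RNase A, then propidium iodide with spermine, 30 min at 4 °C. Filtered, resuspended, DNA content measured by flow cytometry. Percentages given for G0/G1, S and G2/M. Mean ± SEM.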

UACC-257 = experiment: Growth inhibition of UACC257 cells; assay type: functional; conditions: Homo sapiens
A549 = experiment: Growth inhibition of A549 cells; assay type: functional; conditions: Homo sapiens
NCI-H522 = experiment: Growth inhibition of NCI-H522 cells; assay type: functional; conditions: Homo sapiens
SK-MEL-2 = experiment: Growth inhibition of SK-MEL-2 cells; assay type: functional; conditions: Homo sapiens
HOP-92 = experiment: Growth inhibition of HOP92 cells; assay type: functional; conditions: Homo sapiens
A10 [14] = experiment: Induction of microtubule depolymerization in rat A10 cells at 10 uM; assay type: functional, cell-based; outline: as §2
HL-60 [15] = experiment: Cell cycle arrest in HL60 cells assessed as accumulation in S phase at 6 uM; assay type: functional, Homo sapiens; outline: as §3
SW-620 = experiment: Growth inhibition of SW620 cells; assay type: functional; conditions: Homo sapiens
MCF7 [16] = experiment: Effect on Waf1 protein expression in MCF7 cells after 24 hrs; assay type: functional, cell-based; conditions: Homo sapiens
Outline: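 MCF-7 cells exposed 24 h to the indicated concentrations or ethanol control. Cells lysed and protein levels assessed by Western blot. One of two similar experiments.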

SK-OV-3 = experiment: Growth inhibition of SKOV3 cells; assay type: functional; conditions: Homo sapiens
SF-268 = experiment: Growth inhibition of SF268 cells; assay type: functional; conditions: Homo sapiens
COLO 205 = experiment: Growth inhibition of COLO205 cells; assay type: functional; conditions: Homo sapiens
KM12 = experiment: Growth inhibition of KM12 cells; assay type: functional; conditions: Homo sapiens
HL-60 [17] = experiment: Cell cycle arrest in HL60 cells assessed as accumulation in […] phase at 6 uM; assay type: functional, Homo sapiens; outline: as §3
CAKI-1 = experiment: Growth inhibition of CAKI1 cells; assay type: functional; conditions: Homo sapiens
NCI-H226 = experiment: Growth inhibition of NCI-H226 cells; assay type: functional; conditions: Homo sapiens
NIH3T3 = experiment: Induction of microtubule loss in NIH/3T3 cells after 24 hrs; assay type: functional, cell-based; conditions: Mus musculus
MCF7 [18] = experiment: Growth inhibition of MCF7 cells; assay type: functional; conditions: Homo sapiens
SNB-75 = experiment: Growth inhibition of SNB75 cells; assay type: functional; conditions: Homo sapiens
T47D = experiment: Growth inhibition of T47D cells; assay type: functional; conditions: Homo sapiens
MOLT-4 = experiment: Growth inhibition of MOLT4 cells; assay type: functional; conditions: Homo sapiens
NCI/ADR-RES = experiment: Growth inhibition of NCI/ADR-RES cells; assay type: functional; conditions: Homo sapiens
HCT-15 = experiment: Growth inhibition of HCT15 cells; assay type: functional; conditions: Homo sapiens
OVCAR-5 = experiment: Growth inhibition of OVCAR5 cells; assay type: functional; conditions: Homo sapiens
NCI-H460 = experiment: Growth inhibition of NCI-H460 cells; assay type: functional; conditions: Homo sapiens
HCC 2998 = experiment: Growth inhibition of HCC2998 cells; assay type: functional; conditions: Homo sapiens
DU-145 = experiment: Growth inhibition of DU145 cells; assay type: functional; conditions: Homo sapiens
Malme-3M = experiment: Growth inhibition of MALME-3M cells; assay type: functional; conditions: Homo sapiens
BT-549 = experiment: Growth inhibition of BT549 cells; assay type: functional; conditions: Homo sapiens
786-0 = experiment: Growth inhibition of 786-0 cells; assay type: functional; conditions: Homo sapiens
Bos taurus = species: Bos taurus; experiment: Reduction of bovine brain tubulin polymerization
Outline: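 Bovine brain tubulin was purified by three assembly/disassembly cycles followed by ion exchange. Tubulin at 67 μM (2.5 mg/mL) in 1 M glutamate, pH 6.6, with 4% DMSO was preincubated with compound (2–20 μM) or ethanol for 15 min at 0 °C. Then 0.5 mM GTP was added, samples were warmed to 37 °C, and A340 was followed for about 60 min.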

MCF7 [19] = experiment: Cytotoxicity against human MCF7 cells after 48 hrs by SRB binding assay; assay type: functional, cell-based; conditions: MCF7, 48 h
Outline: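 Drug-sensitive MCF-7 cells seeded at ~15% confluency and allowed 24 h recovery. Exposed 48 h to graded concentrations. Survival measured by SRB binding as % decrease versus ethanol-vehicle controls, mean of triplicate wells.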

IGROV-1 = experiment: Growth inhibition of IGROV1 cells; assay type: functional; conditions: Homo sapiens

COc1cc(CCc2cn(Cc3ccccc3)c3nc(N)nc(C)c23)cc(OC)c1OC
IC50 [1]: 350 nM | GI50 (SR): 31.4 nM | GI50 (MDA-MB-435): 10.1 nM | GI50 (A498): 136 nM | GI50 (HT-29): 281 nM | GI50 (UACC-62): 39.9 nM | GI50 (ACHN): 728 nM | GI50 (HCT-116): 286 nM | GI50 (PC-3): 47.9 nM | GI50 (SK-MEL-28): > 1000 nM | GI50 [2]: 581 nM | GI50 (OVCAR-8): 364 nM | GI50 (M14): 77 nM | GI50 (SF-295): 41.8 nM | GI50 (MDA-N): < 10 nM | GI50 (EKVX): 424 nM | GI50 (UO-31): 347 nM | IC50 [3]: 250 nM | IC50 [4]: 280 nM | GI50 (SK-MEL-5): 61.1 nM | IC50 [5]: 180 nM | GI50 (NCI-H23): 278 nM | GI50 (OVCAR-4): 821 nM | Activity (A10 [6]): Dose-dependent effect | GI50 (CCRF-CEM): 58 nM | Activity (A10 [7]): inactive | GI50 (K562): 84.6 nM | GI50 (HL-60 [8]): 64.7 nM | Activity (MCF7 [9]): Active | GI50 (U-251): 144 nM | IC50 [10]: 250 nM | GI50 (TK-10): 961 nM | GI50 (RPMI-8226): 439 nM | GI50 [11]: 250 nM | GI50 (SNB-19): 273 nM | GI50 (RXF 393): 134 nM | GI50 (SN12C): 537 nM | GI50 (SF-539): 74.5 nM | IC50 (MCF7 [12]): 280 nM | GI50 (Hs-578T): 283 nM | GI50 (MDA-MB-231): 595 nM | GI50 (OVCAR-3): 28.8 nM | Activity (HL-60 [13]): 80% | GI50 (UACC-257): 80.2 nM | GI50 (A549): 173 nM | GI50 (NCI-H522): 47.7 nM | GI50 (SK-MEL-2): 381 nM | GI50 (HOP-92): 467 nM | Activity (A10 [14]): Active | Activity (HL-60 [15]): 10.3% | GI50 (SW-620): 236 nM | Activity (MCF7 [16]): Active | GI50 (SK-OV-3): 506 nM | GI50 (SF-268): 669 nM | GI50 (COLO 205): 190 nM | GI50 (KM12): 194 nM | Activity (HL-60 [17]): 9.7% | GI50 (CAKI-1): 366 nM | GI50 (NCI-H226): 195 nM | Activity (NIH3T3): Active | GI50 (MCF7 [18]): 118 nM | GI50 (SNB-75): 358 nM | GI50 (T47D): 563 nM | GI50 (MOLT-4): 285 nM | GI50 (NCI/ADR-RES): 145 nM | GI50 (HCT-15): 127 nM | GI50 (OVCAR-5): > 1000 nM | GI50 (NCI-H460): 162 nM | GI50 (HCC 2998): 317 nM | GI50 (DU-145): 224 nM | GI50 (Malme-3M): 283 nM | GI50 (BT-549): > 1000 nM | GI50 (786-0): 254 nM | Activity (Bos taurus): Dose-dependent effect | IC50 (MCF7 [19]): 300 nM | GI50 (IGROV-1): 61.1 nM
